Compounds with a hit are over-represented: about 3.9% of the library has one in this group of screens.
AHR activator – human AHR activation; activation, % at 5 µM; P35869; AHR-responsive luciferase reporter cells, luminescence; hit rate 2.5% among 320,000; in the data active = activation above about 47%;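 note: 0% = vehicle wells and 100% = reference agonist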
Target sequence (P35869 whole entry, looked up): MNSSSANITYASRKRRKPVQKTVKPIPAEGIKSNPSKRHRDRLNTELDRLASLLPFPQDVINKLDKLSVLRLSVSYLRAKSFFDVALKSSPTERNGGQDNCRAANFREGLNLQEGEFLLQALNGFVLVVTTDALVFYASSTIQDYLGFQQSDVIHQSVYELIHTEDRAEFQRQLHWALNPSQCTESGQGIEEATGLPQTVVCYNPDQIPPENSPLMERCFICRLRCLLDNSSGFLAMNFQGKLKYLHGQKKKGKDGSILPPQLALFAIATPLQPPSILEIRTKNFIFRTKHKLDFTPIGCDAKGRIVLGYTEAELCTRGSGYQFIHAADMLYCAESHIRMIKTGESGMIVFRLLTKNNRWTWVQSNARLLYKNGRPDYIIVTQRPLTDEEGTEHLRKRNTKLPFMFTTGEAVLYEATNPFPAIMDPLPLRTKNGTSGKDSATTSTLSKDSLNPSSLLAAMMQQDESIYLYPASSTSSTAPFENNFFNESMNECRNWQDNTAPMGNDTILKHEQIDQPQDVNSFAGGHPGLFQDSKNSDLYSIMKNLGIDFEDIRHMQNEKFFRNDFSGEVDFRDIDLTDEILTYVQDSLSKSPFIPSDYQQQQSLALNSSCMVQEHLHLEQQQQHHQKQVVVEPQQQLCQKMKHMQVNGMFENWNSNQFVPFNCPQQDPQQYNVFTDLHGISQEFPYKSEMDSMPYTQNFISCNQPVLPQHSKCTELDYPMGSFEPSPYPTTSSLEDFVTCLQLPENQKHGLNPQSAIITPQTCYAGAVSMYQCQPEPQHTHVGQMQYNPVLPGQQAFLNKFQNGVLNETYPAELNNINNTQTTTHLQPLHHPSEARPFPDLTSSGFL
HIF activator – HIF pathway transcriptional activation; U2OS HRE-luciferase reporter, luminescence; normalized: DMSO 0%, desferrioxamine 100%; activation, % at 7.5 µM (by protocol); hit rate 0.32% among 300,000; AID 1910;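 active = mean activation of at least 10% of the iron chelator positive control signal, with at least half of replicates also reaching 10%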
SR-BI DiI inh – inhibitors of mouse SR-BI mediated HDL lipid uptake. AID 488896. ldlA[mSR-BI] CHO cells, DiI-HDL uptake fluorescence, 3 h. inhibition, % at 12.5 µM. hit rate 0.96% among 320,000. Q61009;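 active = mean replicate inhibition of at least 70% and a set share of replicates each scoring 70 or more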;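 note: 0% = median of neutral control wells and 100% = median of positive control wells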
SR-BI uptake up – enhances SR-BI lipid uptake from DiI-HDL; CHO ldlA[mSR-BI] cells, DiI-HDL uptake fluorescence, 3 h; 100 = double the neutral-control signal; activation, % at 12.5 µM; hit rate 0.096% among 320,000; AID 504775;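 active = mean replicate activation of at least 60% and every replicate at or above 60%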;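 note: 0% = median plate neutral-control signal and 100% = twice that signal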
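Test system: SR-BI-overexpressing, LDLR-lacking CHO cells; Medium: Ham's F12 with 0.5% BSA, HEPES 25 mM, pH 7.4; Schedule: 3 h, 37 °C; Technique: bottom-read fluorescence, 550/595 nm.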
ABCB6 inh MLPCN – human ABCB6 transporter inhibition; Q9NP58; K562-ABCB6 porphyrin accumulation, flow cytometry, 1 h; hits give low values; fluorescence ratio to DMSO, % at 10 µM; hit rate 0.19% among 360,000; AID 602162;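 active = fluorescence ratio to DMSO below 75%, the collection mean minus 3 SD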;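 note: signal is porphyrin accumulated inside mitochondria; 100% equals median channel fluorescence of DMSO control wells; lower ratio means ABCB6 inhibition with less porphyrin fluorescence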
FXN GAA850 act – activators of GAA850 frataxin (FXN) promoter. HEK293 lucGAA850 FXN promoter luciferase reporter, 24 h; percent of 10 µM SAHA response. activation, % at 6 µM. hit rate 0.56% among 360,000. AID 540364;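 active = activation above the average of all compounds screened plus 3 SD, cutoff fixed separately per campaign, cut at about 7.5% in these data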;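 note: 0% = DMSO wells and 100% = 10 µM SAHA wells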
GAA30 FXN cntr – counter-screen for GAA850 frataxin promoter activators: GAA30 promoter activation | shares compounds with FXN GAA850 act | hit rate 66% among 1,900 | HEK293 lucGAA30 FXN promoter luciferase, 24 h; DMSO = 0%, 5 µM ipriflavone = 100% | activation, % at 6 µM;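 active = mean activation above the mean of solvent-only control wells plus 3 SD, cut at about 22% in these data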;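 note: counterscreen of GAA850 promoter hits where activity marks nonselective or luminescence artifacts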
FXN GAA850 conf – GAA850 FXN promoter activation confirmation | shares compounds with FXN GAA850 act | HEK293 lucGAA850 FXN promoter luciferase reporter, 24 h; 100% = activation by SAHA | activation, % at 6 µM | hit rate 86% among 1,900 | AID 588351;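 active = mean activation above a set limit taken from the primary screen, cut at about 8% in these data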;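 note: 0% = DMSO wells and 100% = 10 µM SAHA wells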
An asterisk follows results filed as active; nt = no result given.

SMILES	AHR activator	HIF activator	SR-BI DiI inh	SR-BI uptake up	ABCB6 inh MLPCN	FXN GAA850 act	GAA30 FXN cntr	FXN GAA850 conf
COc1ccc(/C=C/C(=O)OCC(=O)Nc2ccc(N3CCOCC3)cc2)cc1	0	-2	9	-9	98	1	nt	nt
CC(C)c1ccc2[nH]c(O)c(N=NC(=O)c3cccc(S(=O)(=O)Nc4ccccc4Cl)c3)c2c1	4	0	10	-10	95	2	nt	nt
CC(C)(C)c1ccc(C(=O)N/C(N)=N/c2nc3ccccc3o2)cc1	12	0	-6	6	94	1	nt	nt
O=C(Nc1nc2ccccc2n1Cc1ccc(Cl)cc1)c1ccco1	0	0	-4	4	94	0	nt	nt
CN(Cc1ccccn1)C(=O)c1cc(COc2ccc(F)cc2Cl)on1	nt	nt	nt	nt	97	4	nt	nt
S=c1[nH]nc(-c2cc(-c3ccccc3)n[nH]2)n1/N=C/C(Br)=C/c1ccccc1	8	8	nt	nt	99	12*	-42	26*
CCC(=O)NC(=S)Nc1ccc(NC(=O)c2ccccc2[N+](=O)[O-])cc1	-2	2	22	-22	99	0	nt	nt
COc1ccc(Nc2cc(Nc3cccc(OC)c3)ncn2)cc1	11	-9	22	-22	93	7.8*	85*	26*
CCN1CCN(Cc2c(O)ccc3c2O/C(=C\C=C\c2ccccc2)C3=O)CC1	-4	1	-7	7	102	0	nt	nt
COc1cccc(C(=O)NN2C(=S)N(c3ccccc3)C(=O)C2CC(N)=O)c1 (centres undefined)	-1	2	-25	25	99	7.8*	107*	29*
CC(C)(C)N1C(=O)[C@H]2[C@@H](c3ccc(Br)cc3)N3C(=O)N(c4cccc(F)c4)C(=O)[C@@]3(C)[C@H]2C1=O	0	0	-3	3	97	8.8*	34*	18*
Cc1ccc(NC(=O)CCc2nnc3ccc(N4CCOCC4)nn23)cc1C	3	0	-2	2	96	13*	11	3
Cc1nn2c(N)c(C#N)cnc2c1-c1ccccc1	2	0	-8	8	79	9.0*	38*	20*
O=C(O)c1ccc(N/N=C/c2cc3ccccc3nc2Cl)cc1	28	2	nt	nt	100	11*	120*	47*
C=C[C@@]1(C)CC(=O)[C@]2(O)[C@@]3(C)[C@@H](O)CCC(C)(C)[C@@H]3[C@H](O)[C@H](OC(C)=O)[C@@]2(C)O1	10	-1	-2	2	93	16*	18	15*
CCOC(=O)c1nc(S(C)(=O)=O)ncc1Cl	-1	0	11	-11	96	41*	63*	73*
O=C(O)c1ccc(/C=N/Nc2nc3ccccc3[nH]2)cc1	15	0	nt	nt	98	0	nt	nt
O=C(NCCc1c[nH]c2ccccc12)c1c(Cl)nc2sccn12	-7	1	15	-15	110	7.7*	46*	23*
O=C(Nc1ccsc1C(=O)N1CCCC1)c1ccccc1	0	-3	3	-3	95	0	nt	nt
O=C(Nc1ccc(F)c(Cl)c1)c1cccnc1	15	2	2	-2	103	4	nt	nt
